High-throughput results (PubChem BioAssay)
TDP2 absorb – blocks human TDP2 phosphodiesterase activity; O95551; recombinant TDP2, T5PNP hydrolysis, p-nitrophenol absorbance 415 nm; inhibition, % at 12.8 µM; actives 0.34% (n = 370,000); AID 720702;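 active = inhibition above the mean of all tested compounds plus 3 SD, set per campaign, cut at about 25% in these data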;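 note: 0% = DMSO with enzyme and 100% = buffer with substrate but no TDP2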
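Assay system: recombinant human TDP2 / Reagent: T5PNP substrate at 5 mM, a TopII-DNA adduct mimic / Measured by: epi absorbance from released p-nitrophenol / Evaluation: % inhibition relative to enzyme-containing and enzyme-free wells / Control set: enzyme-free and DMSO wells / Replicates: each compound tested once, singlicate / Schedule: enzyme reaction with compound for 2 h at 37 °C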
NSD2 HMT inh – inhibitors of human histone methyltransferase NSD2; NSD2 peptide methylation, AlphaScreen, 120 min; AID 743445; O96028; inhibition, % at 12.5 µM; actives 0.54% (n = 310,000); in the data active = inhibition above about 50%
Target sequence (O96028 whole entry, looked up): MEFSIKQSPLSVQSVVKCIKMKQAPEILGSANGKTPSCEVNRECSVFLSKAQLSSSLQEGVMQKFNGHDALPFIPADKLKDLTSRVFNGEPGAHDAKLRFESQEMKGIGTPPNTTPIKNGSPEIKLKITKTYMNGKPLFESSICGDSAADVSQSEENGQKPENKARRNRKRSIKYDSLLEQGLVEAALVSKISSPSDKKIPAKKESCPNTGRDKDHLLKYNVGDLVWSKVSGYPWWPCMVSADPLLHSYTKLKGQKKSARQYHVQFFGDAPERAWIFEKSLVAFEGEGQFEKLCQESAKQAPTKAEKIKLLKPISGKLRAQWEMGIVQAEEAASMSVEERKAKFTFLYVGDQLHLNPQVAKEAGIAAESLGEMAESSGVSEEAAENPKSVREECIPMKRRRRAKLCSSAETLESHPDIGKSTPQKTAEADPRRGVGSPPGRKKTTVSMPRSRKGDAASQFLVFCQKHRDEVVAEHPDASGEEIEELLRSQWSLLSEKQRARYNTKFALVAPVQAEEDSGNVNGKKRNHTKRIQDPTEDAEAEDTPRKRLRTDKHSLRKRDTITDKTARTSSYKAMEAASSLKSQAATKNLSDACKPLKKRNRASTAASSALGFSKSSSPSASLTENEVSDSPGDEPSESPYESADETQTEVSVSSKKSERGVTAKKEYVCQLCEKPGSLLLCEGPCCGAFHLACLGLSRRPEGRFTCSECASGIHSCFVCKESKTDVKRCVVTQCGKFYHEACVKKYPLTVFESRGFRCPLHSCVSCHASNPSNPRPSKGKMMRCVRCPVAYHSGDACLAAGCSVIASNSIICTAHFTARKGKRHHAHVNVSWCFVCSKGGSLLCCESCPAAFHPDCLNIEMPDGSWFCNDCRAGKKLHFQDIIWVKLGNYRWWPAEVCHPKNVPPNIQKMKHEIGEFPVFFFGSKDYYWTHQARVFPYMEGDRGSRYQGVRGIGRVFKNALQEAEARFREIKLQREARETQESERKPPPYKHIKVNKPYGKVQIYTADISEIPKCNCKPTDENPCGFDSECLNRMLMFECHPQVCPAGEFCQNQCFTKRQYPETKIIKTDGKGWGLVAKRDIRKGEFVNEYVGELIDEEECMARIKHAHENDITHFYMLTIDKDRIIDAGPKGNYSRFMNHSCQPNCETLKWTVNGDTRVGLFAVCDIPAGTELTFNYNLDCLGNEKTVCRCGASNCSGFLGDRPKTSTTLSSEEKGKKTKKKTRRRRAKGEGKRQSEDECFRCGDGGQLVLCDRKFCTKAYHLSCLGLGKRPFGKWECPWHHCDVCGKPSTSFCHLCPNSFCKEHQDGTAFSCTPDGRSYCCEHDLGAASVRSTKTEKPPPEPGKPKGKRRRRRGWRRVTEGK
SUMO HTRF inh – SUMOylation inhibition | P63279 | HTRF SUMOylation assay, SAE1/SAE2 + UBC9, in vitro | inhibition, % at 35 µM | actives 0.36% (n = 290,000); in the data active = inhibition above about 50%, passing the limit was not always enough
CTSL1 counter – cathepsin L1 inhibition, PFM18AAP counter-screen. recombinant F. hepatica cathepsin L1, Z-Leu-Arg-MCA fluorescence. actives 0.49% (n = 300,000). inhibition, % at 5.96 µM;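 active = inhibition above the mean of all tested compounds plus 3 SD, set per screening campaign, cut at about 17% in these data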;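 note: 0% = plate median of test compound wells and 100% = 1 µM Z-Phe-Ala-diazomethylketone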
* hit, by the source's call. An excerpt weighted towards active compounds, which were near 1.2% of everything screened.

O=C1/C(=C\c2ccco2)SC(=S)N1C1CCCCC1 was read as SUMO HTRF inh 23 and CTSL1 counter 3.
`Cc1cc(C)cc(Oc2coc3c(CN(C)C)c(O)ccc3c2=O)c1` gave TDP2 absorb -3, NSD2 HMT inh 3, SUMO HTRF inh 51* and CTSL1 counter 2.
For O=C(CCl)Nc1nc(-c2ccco2)c(-c2ccco2)s1 the results were TDP2 absorb 5, NSD2 HMT inh 12, SUMO HTRF inh 82* and CTSL1 counter 21*.
For Cc1ccnc(NC(=O)c2cccc(NC(=O)c3cccc(Cl)c3)c2)c1 the results were NSD2 HMT inh -1.
For Cc1cc(Oc2cccnc2)ccc1NC(=O)Cc1c(C)[nH]c2ccccc12 the results were TDP2 absorb 1.
Screening COCCN(C(=O)CSc1nnc(C(F)(F)F)n1C)c1c(N)n(CC(C)C)c(=O)[nH]c1=O returned NSD2 HMT inh 1.
COC(=O)CC1OCC=C2CN3CCC45C6=CC(=O)C(=O)C([N+](=O)[O-])=C6NC4C1C2CC35 (configuration not stated) was read as TDP2 absorb 68*.
Screening Cc1ccn2c(=O)nc(SCC(=O)N3CCCC3)nc2c1 returned TDP2 absorb 5, NSD2 HMT inh 4 and CTSL1 counter 17*.
`O=C(O)C1CC2C3CC(C(=O)O)C(C3)C2C1` (configuration not stated) gave TDP2 absorb 0 and NSD2 HMT inh -2.
For O=C(/C=C/C=C/c1ccccc1)CC1(O)C(=O)N(CCc2ccccc2)c2ccccc21 (configuration not stated) the results were TDP2 absorb -10, NSD2 HMT inh 3, SUMO HTRF inh 4 and CTSL1 counter 18*.
`Cc1ccc(CSCCNS(C)(=O)=O)cc1` gave TDP2 absorb -2, NSD2 HMT inh -8, SUMO HTRF inh -11 and CTSL1 counter 2.
COC(CN(C(=O)CCl)C(C(=O)NC1CCCCC1)c1ccc(C)cc1)OC (configuration not stated) was read as TDP2 absorb -3, NSD2 HMT inh -1, SUMO HTRF inh 0 and CTSL1 counter 78*.
`COCCCn1c(C(=O)N2CCOCC2)cc2c(=O)n3ccccc3nc21` gave TDP2 absorb 17, NSD2 HMT inh 8, SUMO HTRF inh 52* and CTSL1 counter -2.
For C/C=C\C=C/C(=O)Nc1cccc(C2=NOC3(C2)C[C@@H](C(N)=O)N(C(=O)[C@H]2CCC(=O)N2)C3)c1 (some centres not stated) the results were SUMO HTRF inh 12 and CTSL1 counter 20*.
For O=C(Nc1ccccc1F)c1ccc2ncsc2c1 the results were TDP2 absorb 3, NSD2 HMT inh 2, SUMO HTRF inh 11 and CTSL1 counter 3.
CSCC[C@H](Nc1ncnc2sc(C)c(C)c12)C(=O)O was read as TDP2 absorb -5, NSD2 HMT inh 0, SUMO HTRF inh -12 and CTSL1 counter 19*.
For O=S(=O)(c1ccc(NC(=S)N/N=C/c2ccc(O)c(O)c2)cc1)N1CCOCC1 the results were TDP2 absorb -4, NSD2 HMT inh 19, SUMO HTRF inh 15 and CTSL1 counter -7.
For CCc1ccc(NC(=O)Cn2ncc3c4ccccc4n(C)c3c2=O)cc1 the results were TDP2 absorb 9, NSD2 HMT inh 4, SUMO HTRF inh 48 and CTSL1 counter -2.
`CC1CCCCC1NC(=O)COC(=O)c1c2c(nc3ccccc13)/C(=C/c1ccco1)CC2` (configuration not stated) gave TDP2 absorb 6, NSD2 HMT inh 3, SUMO HTRF inh 65* and CTSL1 counter 1.
Screening CCc1nc2ccc(C(=O)NCc3ccccc3OC)cn2c1N(C)Cc1ccc(N(C)C)cc1 returned TDP2 absorb -1 and NSD2 HMT inh 3.
`Cc1ccc2nc(/C(C#N)=C/c3ccc(O)c(O)c3)[nH]c2c1` gave TDP2 absorb -4, NSD2 HMT inh 94*, SUMO HTRF inh -4 and CTSL1 counter 7.
`O=C(O)c1ccc(S(=O)(=O)/N=C2\C=C(Nc3ccccc3F)C(=O)c3ccccc32)cc1` gave TDP2 absorb 89*, NSD2 HMT inh 120*, SUMO HTRF inh 92* and CTSL1 counter 80*.
`CC(=O)Oc1oc(-c2ccccc2)nc1C=Nc1ccc(N(C)C)cc1` gave TDP2 absorb 1, NSD2 HMT inh 0, SUMO HTRF inh -9 and CTSL1 counter 18*.
Screening COc1ccccc1NS(=O)(=O)c1ccc(Cl)c(NC(=O)C(C)N2C(=O)c3ccccc3C2=O)c1 (configuration not stated) returned TDP2 absorb 2, NSD2 HMT inh 1, SUMO HTRF inh 2 and CTSL1 counter 25*.
`CCN1/C(=C/c2ccc3cc(C)ccc3[n+]2CC)Sc2cc(C)c(C)cc21` gave TDP2 absorb -4, NSD2 HMT inh 161* and SUMO HTRF inh -7.
For CCOC(=O)CC(C#N)c1cn(C)c2ccccc12 (configuration not stated) the results were TDP2 absorb 4, NSD2 HMT inh -3, SUMO HTRF inh -2 and CTSL1 counter 28*.
CCOc1ccc(-n2c(SCC(=O)c3ccc4ccccc4c3)nnc2-c2ccc(OC)cc2)cc1 was read as TDP2 absorb -5 and NSD2 HMT inh -3.
`CCOC(=O)C1CCCN(C(=O)c2ccc(Cl)c(S(=O)(=O)N3CCc4ccccc43)c2)C1` (configuration not stated) gave TDP2 absorb -6 and NSD2 HMT inh -1.
For Cc1cccc(-n2c3nc(=O)[nH]c(=O)c-3cc3c(C)nn(-c4ccccc4)c32)c1C the results were TDP2 absorb 12, NSD2 HMT inh -3, SUMO HTRF inh 16 and CTSL1 counter 3.
Screening CCOC(=O)c1c(C)oc2c1c(C=NCc1ccccn1)c(O)c1ccccc12 returned TDP2 absorb 30* and SUMO HTRF inh 46.
Screening COc1ccc(-c2nc(/C=C3\C(C)=Nc4ccccc43)c(O)o2)cc1 returned TDP2 absorb 8, NSD2 HMT inh -2, SUMO HTRF inh 2 and CTSL1 counter 13.
Screening O=C(CCCSc1ccccc1)Nc1nc(-c2ccco2)c(-c2ccco2)s1 returned TDP2 absorb -4, NSD2 HMT inh -2, SUMO HTRF inh 79* and CTSL1 counter -5.
Screening O=C(Nc1ccc2nc3n(c(=O)c2c1)CCCCC3)c1cc([N+](=O)[O-])ccc1F returned TDP2 absorb 1, SUMO HTRF inh 0 and CTSL1 counter 0.
`CSc1ccc(C2C(C(=O)c3ccco3)=C(O)C(=O)N2c2nnc(SC)s2)cc1` (configuration not stated) gave TDP2 absorb 16, NSD2 HMT inh -2, SUMO HTRF inh 16 and CTSL1 counter -2.
`CCC(=O)NC1=C(Cl)C(=O)C(NC(=O)CC)=C(Cl)C1=O` gave TDP2 absorb 8 and SUMO HTRF inh 76*.
